Results reported in publication PMC2929396 (Chemistry & biology, 2010).
Read-outs that look alike come from different tables or passages of the source. One block for each compound: values may come before it.

Tests used:
P. falciparum [1] = assay: P. falciparum replication assay; type: cell-based, Plasmodium falciparum; conditions: read-out: EC50Pot; standard 75 h replication assay, ring stage D10 parasites
In short: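 D10 parasites were synchronized by 70% Percoll schizont harvest, a 1 h invasion window and sorbitol. Ring-stage cultures (~2% parasitemia, 0.5% hematocrit) were treated with compound for ~75 h, until DMSO controls reached schizonts. Infected versus uninfected RBCs were counted by FACS. EC50Pot was fitted to a dose response curve.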

HFF cells = assay: Cell toxicity, CellTiter-Glo; type: cell-based, human; conditions: ATP production after 24 h treatment of HFF cells with 0.01–100 µM compound
In short: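 HFF cells were incubated 24 h with inhibitor (0.01–100 µM) or DMSO. Viability was read as ATP by CellTiter-Glo. EC50Tox was obtained by fitting the data to a dose response curve.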

FPs (FP2/3) = assay: Competition assay with activity-based probe 125I-DCG04, falcipain labeling; type: biochemical, Plasmodium falciparum; conditions: parasite lysates
In short: (§1)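 Trophozoite or merozoite lysates, or intact schizonts, were used in acetate buffer (50 mM sodium acetate, 5 mM MgCl2, 5 mM DTT, pH 5.5). Lysates were preincubated 30 min with 10 µM inhibitor, then labeled 1 h. FY01 labeled DPAPs (fluorescent SDS-PAGE scan) and 125I-DCG04 labeled falcipains (autoradiography). Loss of band signal indicated inhibition, and IC50s came from quantified gel bands.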

[2] = ref personal communication, David Percival, Merck; cited from earlier work
P. falciparum [3] = assay: Phenotypic effects in Geimsa-stained thin blood smears; type: cell-based, Plasmodium falciparum; conditions: schizonts treated 24 h
In short: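 Synchronous schizont-stage cultures were exposed to inhibitor for 24 h across increasing concentrations. Morphology was assessed on Giemsa-stained thin blood smears.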

DPAP3 = assay: Competition assay with activity-based probe FY01, DPAP3 labeling; type: biochemical, Plasmodium falciparum; conditions: parasite lysates
In short: as §1

P. falciparum [4] = assay: Replication assay after 1h treatment and washout; type: cell-based, Plasmodium falciparum; conditions: 1h treatment at different life cycle stages
In short: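 Tightly synchronized parasites were exposed 1 h to inhibitor or DMSO at 1, 10, 18, 30, 38 or 46 h post-invasion. They were then washed 3× and cultured until progeny in DMSO controls reached schizonts (~80 h p.i.). Parasitemia was read by FACS from 3 independent measurements, reported as standard error.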

DPAP1 [5] = biological target: T1, DPAP1 (Plasmodium falciparum, UniProt Q8IIJ9); assay: DPAP1 specific fluorogenic assay; type: biochemical
T1 sequence (Q8IIJ9 370-599 limits assumed): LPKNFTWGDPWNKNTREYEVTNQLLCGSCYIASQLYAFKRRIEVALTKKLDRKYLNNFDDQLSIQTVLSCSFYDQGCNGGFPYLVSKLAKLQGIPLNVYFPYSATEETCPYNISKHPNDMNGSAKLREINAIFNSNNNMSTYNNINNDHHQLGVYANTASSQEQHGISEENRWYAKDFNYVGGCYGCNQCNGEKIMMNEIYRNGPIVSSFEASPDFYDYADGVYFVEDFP
T1 sequence (Q8IIJ9 28-209 limits assumed): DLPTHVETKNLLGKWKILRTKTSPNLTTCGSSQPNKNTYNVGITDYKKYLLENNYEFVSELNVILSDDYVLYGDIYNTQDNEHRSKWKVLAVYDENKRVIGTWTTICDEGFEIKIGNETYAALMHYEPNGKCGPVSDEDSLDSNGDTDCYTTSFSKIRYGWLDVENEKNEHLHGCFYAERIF
T1 sequence (Q8IIJ9 600-700 limits assumed): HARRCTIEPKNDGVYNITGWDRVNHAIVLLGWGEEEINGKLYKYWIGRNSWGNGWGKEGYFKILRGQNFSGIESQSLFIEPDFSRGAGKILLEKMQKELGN
In short: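 DPAP1 activity was assayed at 25 °C in pH 5.5 acetate buffer with 1% parasite lysate and 10 µM (Pro-Arg)2-Rho. Turnover was read for 5 min (ex 492/em 523 nm). Lysates were pretreated with inhibitor for set times (0.1–2 h). IC50 came from dose response fits. For ki, v/v0 relative to DMSO was fitted to a simple irreversible inhibitor model.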

DPAP1 [6] = biological target: T1, DPAP1; type: biochemical
In short: as §1

[7] = Stability after overnight incubation in mouse serum; type: in vitro ADME; conditions: 37 °C
In short: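 Inhibitor was incubated overnight at 37 °C in mouse serum. Remaining potency was tested as the ability to block FY01 labeling of DPAP1 in parasite lysates, run before and after serum exposure.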

[8] = Compound toxicity and pharmacokinetics in mice; type: in vivo; conditions: Figure S2
[9] = system: NK65 P. berghei parasites; assay: P. berghei mouse model of malaria, parasitemia; type: in vivo, Balb/c mice; conditions: Figure S2

Structure (SMILES): C[C@H](N)C(=O)N[C@@H](Cc1ccc(I)cc1)C(=O)C=[N+]=[N-] [Ala-4(I)Phe-DMK]
- inhibition of FPs (ABP labeling) (FPs (FP2/3)): but not FPs or DPAP3
- EC50 (P. falciparum [1]): 2.8 nM
- pharmacokinetic (PK) properties [2]: very poor
- concentration inducing schizont arrest and a FV defect (P. falciparum [3]): ≥ 1 µM
- inhibition of DPAP3 (ABP labeling) (DPAP3): but not FPs or DPAP3
- sensitivity at trophozoite stage relative to other stages (P. falciparum [4]): 10 times
- IC50 (DPAP1 [5]; read-out: IC50DPAP1,1h, 1h, lysates): 6.4 nM
- IC50 (DPAP1 [5]; read-out: IC50DPAP1,2h, 2h treatment of parasite lysates): 2 nM
- second order rate constant of inhibition (ki) (DPAP1 [5]; trophozoite lysates incubated with inhibitor 0.1–2h): 35000 ± 3000 M⁻¹ s⁻¹
- block of DPAP1 labeling by ABP (DPAP1 [6]; lysates, 30 min with 10 µM inhibitor then 1h FY01): efficiently blocked labeling
- selectivity towards DPAP1 over DPAP3 and the FPs (DPAP1 [6]; other papain fold cysteine proteases of P. falciparum): at least 1000 fold
- ability to inhibit DPAP1 after incubation in mouse serum [7]: lost virtually all of their activity

Structure (SMILES): CCC[C@H](N)C(=O)N[C@H](/C=C/S(=O)(=O)c1ccccc1)CCc1ccccc1 [JCP-410]
- PK properties [8]: poor
- effect in vivo [9]: no effect

Structure (SMILES): CCCCC(C(=O)COC(=O)c1c(C)cccc1C)n1cc(C2(N)CCCCC2)nn1 (stereo not shown) [ML4091]
- EC50 (P. falciparum [1]): 6000 nM
- EC50Tox (HFF cells): 12000 (3000) nM

Further lines, with some results ahead:

- EC50 (P. falciparum [1]): 220 nM
Structure (SMILES): CCCCC(C(=O)COc1c(F)c(F)cc(F)c1F)n1cc(C2(N)CCNCC2)nn1 (stereo not shown) [ML4162]
- EC50Tox (HFF cells): 68000 (4000) nM

- EC50 (P. falciparum [1]): 45000 nM
Structure (SMILES): CCCCC(C(=O)COc1c(F)c(F)cc(F)c1F)n1cc(C2(N)CCN(C(N)=O)CC2)nn1 (stereo not shown) [ML4154]
- EC50Tox (HFF cells): 30000 (5000) nM

- EC50 (P. falciparum [1]): > 100000 nM
Structure (SMILES): CCCCC(C(=O)COc1c(F)c(F)cc(F)c1F)n1cc(C2(N)CCN(C(C)=O)CC2)nn1 (stereo not shown) [ML4163]
- EC50Tox (HFF cells): > 100000 nM
